Experiments:
Assay type in all cases: functional
[1] = tested on: Escherichia coli; assay: Antibacterial activity against Escherichia coli
In short: (§1)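 Broth microdilution MIC following CLSI guidelines, in cation-adjusted Mueller-Hinton broth, incubated at 35°C. Recent clinical isolates and reference strains, with identity confirmed by automated and standard microbiological methods. Results reported as MIC range, MIC50 and MIC90.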

[2] = tested on: Staphylococcus aureus; assay: Antibacterial activity against oxacillin and levofloxacin-resistant Staphylococcus aureus
In short: (§2)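 Broth microdilution MIC per CLSI guidelines, incubated at 35°C. Cation-adjusted Mueller-Hinton broth for nonfastidious organisms and staphylococci. Streptococci tested in the same broth with 3% lysed horse blood. Anaerobes tested in supplemented Brucella broth inside an anaerobe chamber (5% CO2, 5% H2, 90% N2), read after 48 h. Strains were mainly recent clinical isolates with confirmed identity.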

[3] = tested on: Streptococcus pneumoniae; assay: Antibacterial efficacy against Streptococcus pneumoniae SVI infected orally dosed CD1 mouse model; conditions: po, read-out: PD50
In short: (§3)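 Sepsis model in female CD1 mice (6–8 weeks, 18–22 g). Lethal i.p. challenge (0.5 ml) at ≥100 median lethal doses. Streptococci were given in Todd-Hewitt broth; other organisms were given with 20% hog gastric mucin. A single oral gavage dose (0.5 ml, in 0.5% methylcellulose) was given at the time of challenge. The PD50 (mg/kg) was calculated by probit analysis.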

[4] = tested on: Enterobacter cloacae; assay: Antibacterial activity against Enterobacter cloacae; in short: as §1
[5] = tested on: Clostridium perfringens; assay: Antibacterial activity against Clostridium perfringens; in short: as §2
[6] = tested on: Enterococcus faecalis; assay: Antibacterial activity against Enterococcus faecalis; in short: as §2
[7] = tested on: Stenotrophomonas maltophilia; assay: Antibacterial activity against Stenotrophomonas maltophilia; in short: as §1
[8] = tested on: Burkholderia cepacia; assay: Antibacterial activity against Burkholderia cepacia; in short: as §1
[9] = tested on: Enterococcus faecium; assay: Antibacterial activity against Enterococcus faecium; in short: as §2
[10] = tested on: Streptococcus viridans; assay: Antibacterial activity against Streptococcus viridans
In short: (§4)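 Broth microdilution MIC following CLSI guidelines, in cation-adjusted Mueller-Hinton broth with 3% lysed horse blood. Plates incubated at 35°C. Clinical isolates and reference strains, with identity confirmed by standard microbiological methods.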

[11] = tested on: Staphylococcus warneri; assay: Antibacterial activity against Staphylococcus warneri; in short: as §1
[12] = tested on: Shigella sonnei; assay: Antibacterial activity against Shigella sonnei; in short: as §1
[13] = tested on: Enterococcus faecium; assay: Antibacterial activity against VanB-resistant Enterococcus faecium; in short: as §2
[14] = tested on: Enterococcus faecalis; assay: Antibacterial activity against VanB-resistant Enterococcus faecalis; in short: as §2
[15] = tested on: Shigella flexneri; assay: Antibacterial activity against Shigella flexneri; in short: as §1
[16] = tested on: Enterococcus faecalis; assay: Antibacterial efficacy against Enterococcus faecalis MGH2 infected orally dosed CD1 mouse model; in short: as §3
[17] = tested on: Haemophilus influenzae; assay: Antibacterial activity against beta-lactamase negative Haemophilus influenzae
In short: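 Broth microdilution MIC following CLSI guidelines, in Haemophilus test medium at 35°C.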

[18] = tested on: Streptococcus pneumoniae; assay: Antibacterial activity against penicillin-resistant Streptococcus pneumoniae; in short: as §2
[19] = tested on: Parabacteroides distasonis; assay: Antimicrobial activity against Bacteroides distasonis
In short: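 Anaerobic broth microdilution MIC following CLSI guidelines, in supplemented Brucella broth. Incubated at 35°C in a chamber under 5% CO2, 5% H2 and 90% N2. Read after 48 h.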

[20] = tested on: Streptococcus sanguinis; assay: Antibacterial activity against Streptococcus sanguis; in short: as §4
[21] = tested on: Streptococcus pneumoniae; assay: Antibacterial activity against Streptococcus pneumoniae SVI infected once daily orally dosed CD1 mouse; conditions: po, read-out: PD50
In short: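 Pneumonia model in CD1 mice (n = 8), anaesthetised with ketamine i.p. Intranasal instillation of 50 μl of broth culture (10^8–10^9 CFU/ml, OD600 0.70), confirmed by plate counts. Oral therapy began 24 h post-challenge. Dosing was either once daily for 1 day or twice daily for 3 days. The result was given as the PD50 (mg/kg).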

[22] = tested on: Cutibacterium acnes; assay: Antibacterial activity against Propionibacterium acnes
[23] = tested on: Enterococcus faecalis; assay: Antibacterial activity against VanA-resistant Enterococcus faecalis; in short: as §2
[24] = tested on: Prevotella sp.; assay: Antibacterial activity against Prevotella sp.
In short: (§5)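 Anaerobic broth microdilution MIC following CLSI guidelines, in supplemented Brucella broth. Run in an anaerobe chamber under 5% CO2, 5% H2 and 90% N2 at 35°C, and read after 48 h. Reported as MIC range, MIC50 and MIC90.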

[25] = tested on: Peptoniphilus asaccharolyticus; assay: Antibacterial activity against Peptostreptococcus asaccharolyticus; in short: as §5
[26] = tested on: Anaerococcus prevotii; assay: Antibacterial activity against Peptostreptococcus prevotii; in short: as §5
[27] = tested on: Enterococcus faecalis; assay: Antibacterial activity against beta-lactamase positive Enterococcus faecalis
In short: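 MIC by CLSI broth microdilution for nonfastidious organisms, in cation-adjusted Mueller-Hinton broth incubated at 35°C.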

[28] = tested on: Moraxella catarrhalis; assay: Antibacterial activity against beta-lactamase positive Moraxella catarrhalis
[29] = tested on: Staphylococcus saprophyticus; assay: Antibacterial activity against Staphylococcus saprophyticus; in short: as §1
[30] = tested on: Neisseria gonorrhoeae; assay: Antibacterial activity against Neisseria gonorrhoeae
In short: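 MIC by broth microdilution in gonococcal broth, incubated at 35°C in 5% CO2. Reported as MIC range, MIC50 and MIC90.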

[31] = tested on: Fusobacterium nucleatum; assay: Antibacterial activity against Fusobacterium nucleatum; in short: as §5
[32] = tested on: Staphylococcus aureus; assay: Antibacterial efficacy against methicillin-susceptible Staphylococcus aureus UC76 infected orally dosed CD1 mouse model; conditions: UC76, po; in short: as §3
[33] = tested on: Finegoldia magna; assay: Antibacterial activity against Peptostreptococcus magnus; in short: as §5
[34] = tested on: Citrobacter freundii; assay: Antibacterial activity against Citrobacter freundii; in short: as §1
[35] = tested on: Prevotella bivia; assay: Antibacterial activity against Prevotella bivia; in short: as §5
[36] = tested on: Enterococcus gallinarum; assay: Antibacterial activity against Enterococcus gallinarum
[37] = tested on: Klebsiella aerogenes; assay: Antibacterial activity against Enterobacter aerogenes; in short: as §1
[38] = tested on: Streptococcus equinus; assay: Antibacterial activity against Streptococcus bovis; in short: as §4
[39] = tested on: Corynebacterium jeikeium; assay: Antibacterial activity against Corynebacterium jeikeium
In short: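 Broth microdilution MIC following CLSI guidelines, in cation-adjusted Mueller-Hinton broth containing 3% lysed horse blood, incubated at 35°C. Clinical isolates with identity confirmed. Reported as MIC range, MIC50 and MIC90.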

[40] = tested on: Staphylococcus aureus; assay: Antibacterial efficacy against ciprofloxacin and methicillin-resistant Staphylococcus aureus SA2017 infected orally dosed CD1 mouse model; in short: as §3
[41] = tested on: Proteus vulgaris; assay: Antibacterial activity against Proteus vulgaris; in short: as §1

C[C@H]1COc2c(N3CCN(C)CC3)c(F)cc3c(=O)c(C(=O)O)cn1c23.C[C@H]1COc2c(N3CCN(C)CC3)c(F)cc3c(=O)c(C(=O)O)cn1c23.O [LEVOFLOXACIN]
MIC50 [1]: 0.03 mg/L
MIC90 [1]: 1 mg/L
MIC50 [2]: 32 mg/L
MIC90 [2]: 64 mg/L
ED50 [3]: 69 mg/kg
MIC50 [4]: 0.06 mg/L
MIC90 [4]: 1 mg/L
MIC90 [5]: 0.5 mg/L
MIC50 [6]: 16 mg/L
MIC90 [6]: 32 mg/L
MIC50 [7]: 1 mg/L
MIC90 [7]: 4 mg/L
MIC50 [8]: 4 mg/L
MIC90 [8]: 16 mg/L
MIC50 [9]: 32 mg/L
MIC90 [9]: 64 mg/L
MIC50 [10]: 1 mg/L
MIC90 [10]: 1 mg/L
MIC [11]: 0.125 mg/L
MIC50 [12]: 0.03 mg/L
MIC90 [12]: 0.06 mg/L
MIC [13]: 4 mg/L
MIC50 [14]: 16 mg/L
MIC90 [14]: 32 mg/L
MIC50 [15]: 0.03 mg/L
MIC90 [15]: 0.06 mg/L
MIC [16]: 1 mg/L
MIC50 [17]: 0.015 mg/L
MIC90 [17]: 0.03 mg/L
MIC50 [18]: 0.5 mg/L
MIC90 [18]: 1 mg/L
MIC50 [19]: 8 mg/L
MIC90 [19]: 32 mg/L
MIC50 [20]: 1 mg/L
MIC90 [20]: 1 mg/L
ED50 [21]: 69 mg/kg
MIC50 [22]: 2 mg/L
MIC90 [22]: 64 mg/L
MIC [23]: 16 mg/L
MIC50 [24]: 1 mg/L
MIC90 [24]: 2 mg/L
MIC [25]: 0.125 mg/L
MIC [26]: 0.125 mg/L
MIC [27]: 0.5 mg/L
MIC50 [28]: 0.03 mg/L
MIC90 [28]: 0.06 mg/L
MIC50 [29]: 0.25 mg/L
MIC90 [29]: 0.5 mg/L
MIC50 [30]: 0.008 mg/L
MIC90 [30]: 0.008 mg/L
MIC [31]: 0.03 mg/L
MIC [32]: 0.125 mg/L
ED50 ([32]; read-out: PD50): 4.6 mg/kg
MIC [33]: 0.125 mg/L
MIC50 [34]: 0.125 mg/L
MIC90 [34]: 16 mg/L
MIC50 [35]: 1 mg/L
MIC90 [35]: 2 mg/L
MIC50 [36]: 1 mg/L
MIC90 [36]: 2 mg/L
MIC50 [37]: 1 mg/L
MIC90 [37]: 32 mg/L
MIC50 [38]: 2 mg/L
MIC90 [38]: 2 mg/L
MIC50 [39]: 0.25 mg/L
MIC90 [39]: 0.5 mg/L
MIC [40]: 8 mg/L
MIC [41]: 0.03 mg/L

Source: ChEMBL document CHEMBL1147105, “In vitro and in vivo activities of PD 0305970 and PD 0326448, new bacterial gyrase/topoisomerase inhibitors with potent antibacterial activities versus multidrug-resistant gram-positive and fastidious organism groups” (2007)
